Source: ChEMBL document CHEMBL3102806, “1,2,4-Triazole/oxime hybrids as new strategy for nitric oxide donors: Synthesis, anti-inflammatory, ulceroginicity and antiproliferative activities” (Eur J Med Chem, 2014)

Assays:
Type in all cases: functional
RPMI-8226 = experiment: Growth inhibition of human RPMI8226 cells after 48 hrs by sulforhodamine B assay; settings: RPMI-8226, 48 h
Outline: (§1)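 NCI 60-cell-line panel (nine tumour subpanels), five-dose format: 10-fold dilutions from 10^-4 to 10^-8 M, 48 h continuous exposure, SRB protein stain. Percent growth at each level is derived from time-zero, untreated control and treated absorbances. GI50 is the concentration where [(Ti−Tz)/(C−Tz)]×100 = 50. Values outside the tested range are reported as above or below the limit.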

TK-10 = experiment: Growth inhibition of human TK10 cells after 48 hrs by sulforhodamine B assay; settings: TK-10, 48 h
Outline: (§2)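 NCI 60-cell-line panel, five-dose run at 10-fold dilutions from 10^-4 to 10^-8 M, 48 h continuous exposure. Viability by SRB protein stain. Percent growth is taken from time-zero, untreated-control and treated absorbances. GI50 is the concentration giving a 50% lower net protein increase than in control cells. TGI is taken at Ti = Tz, LC50 at a 50% loss of initial protein.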

SN12C = experiment: Growth inhibition of human SN12C cells after 48 hrs by sulforhodamine B assay; outline: as §2
COLO 205 = experiment: Growth inhibition of human COLO205 cells after 48 hrs by sulforhodamine B assay; settings: COLO 205, 48 h
Outline: (§3)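 NCI full ~60 cell line panel. Five 10-fold concentrations from 10^-4 to 10^-8 M, 48 h continuous exposure, SRB protein read-out. Time-zero, control and treated absorbances give percentage growth. GI50 is the concentration where [(Ti−Tz)/(C−Tz)]×100 = 50; TGI is where Ti = Tz; LC50 is where [(Ti−Tz)/Tz]×100 = −50.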

SK-MEL-28 = experiment: Growth inhibition of human SK-MEL-28 cells after 48 hrs by sulforhodamine B assay; settings: SK-MEL-28, 48 h; outline: as §2
NCI-H522 = experiment: Growth inhibition of human NCI-H522 cells after 48 hrs by sulforhodamine B assay; settings: NCI-H522, 48 h; outline: as §1
MOLT-4 = experiment: Growth inhibition of human MOLT4 cells after 48 hrs by sulforhodamine B assay; settings: MOLT-4, 48 h; outline: as §1
[1] = Growth inhibition of human OVCAR4 cells after 48 hrs by sulforhodamine B assay; settings: OVCAR-4, 48 h; outline: as §1
HL-60(TB) = experiment: Growth inhibition of human HL-60(TB) cells after 48 hrs by sulforhodamine B assay; settings: HL-60, 48 h
Outline: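 NCI 60-cell panel protocol: cells exposed continuously for 48 h to five 10-fold dilutions from 10^-4 to 10^-8 M. Growth estimated by SRB protein staining with time-zero, untreated-control and treated absorbances. Percentage growth computed at each level, and GI50 taken as the concentration giving a 50% lower net protein increase than control cells.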

SR = experiment: Growth inhibition of human SR cells after 48 hrs by sulforhodamine B assay; outline: as §2
OVCAR-3 = experiment: Growth inhibition of human OVCAR3 cells after 48 hrs by sulforhodamine B assay; settings: OVCAR-3, 48 h; outline: as §1
OVCAR-8 = experiment: Growth inhibition of human OVCAR8 cells after 48 hrs by sulforhodamine B assay; settings: OVCAR-8, 48 h; outline: as §1
A549 = experiment: Growth inhibition of human A549/ATCC cells after 48 hrs by sulforhodamine B assay; settings: A549, 48 h; outline: as §3
IGROV-1 = experiment: Growth inhibition of human IGROV1 cells after 48 hrs by sulforhodamine B assay; settings: IGROV-1, 48 h; outline: as §3
[2] = Growth inhibition of human SF539 cells after 48 hrs by sulforhodamine B assay; settings: SF-539, 48 h; outline: as §1
HT-29 = experiment: Growth inhibition of human HT-29 cells after 48 hrs by sulforhodamine B assay; settings: HT-29, 48 h; outline: as §3
NCI-H460 = experiment: Growth inhibition of human NCI-H460 cells after 48 hrs by sulforhodamine B assay; settings: NCI-H460, 48 h; outline: as §1
[3] = Growth inhibition of human UO31 cells after 48 hrs by sulforhodamine B assay; settings: UO-31, 48 h; outline: as §2
ACHN = experiment: Growth inhibition of human ACHN cells after 48 hrs by sulforhodamine B assay; outline: as §3
[4] = Growth inhibition of human HCC2998 cells after 48 hrs by sulforhodamine B assay; settings: HCC 2998, 48 h; outline: as §3
SNB-19 = experiment: Growth inhibition of human SNB19 cells after 48 hrs by sulforhodamine B assay; settings: SNB-19, 48 h; outline: as §2
SK-OV-3 = experiment: Growth inhibition of human SKOV3 cells after 48 hrs by sulforhodamine B assay; settings: SK-OV-3, 48 h; outline: as §2
T47D = experiment: Growth inhibition of human T47D cells after 48 hrs by sulforhodamine B assay; outline: as §2
SK-MEL-2 = experiment: Growth inhibition of human SK-MEL-2 cells after 48 hrs by sulforhodamine B assay; settings: SK-MEL-2, 48 h; outline: as §2
CAKI-1 = experiment: Growth inhibition of human CAKI-1 cells after 48 hrs by sulforhodamine B assay; settings: CAKI-1, 48 h; outline: as §3
M14 = experiment: Growth inhibition of human M14 cells after 48 hrs by sulforhodamine B assay; settings: M14, 48 h; outline: as §1
[5] = read-out: LC50 (the source's name)

COc1ccc(-c2nnc(SCC(=O)Nc3ccc(/C(C)=N/O)cc3)n2-c2ccccc2)cc1OC
97.4 µM: GI50 (M14)
13.7 µM: TGI (SK-OV-3)
9.45 µM: GI50 (T47D)
6.43 µM: GI50 (SNB-19)
29.4 µM: TGI (IGROV-1)
4.77 µM: GI50 [2]
21.4 µM: GI50 (NCI-H522)
9.73 µM: GI50 (A549)
5.04 µM: GI50 (SK-MEL-2)
28.8 µM: TGI (SK-MEL-2)
3.74 µM: GI50 (IGROV-1)
8.08 µM: GI50 (ACHN)
52.7 µM: TGI (TK-10)
> 100 µM: GI50 (RPMI-8226) | TGI (RPMI-8226) | CC50 (RPMI-8226; [5]) | CC50 (TK-10; [5]) | TGI (SN12C) | CC50 (SN12C; [5]) | GI50 (COLO 205) | TGI (COLO 205) | CC50 (COLO 205; [5]) | GI50 (SK-MEL-28) | TGI (SK-MEL-28) | CC50 (SK-MEL-28; [5]) | TGI (NCI-H522) | CC50 (NCI-H522; [5]) | GI50 (MOLT-4) | TGI (MOLT-4) | CC50 (MOLT-4; [5]) | GI50 [1] | TGI [1] | CC50 [1, 5] | GI50 (HL-60(TB)) | TGI (HL-60(TB)) | CC50 (HL-60(TB); [5]) | GI50 (SR) | TGI (SR) | CC50 (SR; [5]) | TGI (OVCAR-3) | CC50 (OVCAR-3; [5]) | TGI (OVCAR-8) | CC50 (OVCAR-8; [5]) | TGI (A549) | CC50 (A549; [5]) | CC50 (IGROV-1; [5]) | CC50 [2, 5] | GI50 (HT-29) | TGI (HT-29) | CC50 (HT-29; [5]) | GI50 (NCI-H460) | TGI (NCI-H460) | CC50 (NCI-H460; [5]) | GI50 [3] | TGI [3] | CC50 [3, 5] | TGI (ACHN) | CC50 (ACHN; [5]) | GI50 [4] | TGI [4] | CC50 [4, 5] | TGI (SNB-19) | CC50 (SNB-19; [5]) | CC50 (SK-OV-3; [5]) | TGI (T47D) | CC50 (T47D; [5]) | CC50 (SK-MEL-2; [5]) | GI50 (CAKI-1) | TGI (CAKI-1) | CC50 (CAKI-1; [5]) | TGI (M14) | CC50 (M14; [5])
7.36 µM: GI50 (OVCAR-8)
7.87 µM: GI50 (OVCAR-3)
26.2 µM: GI50 (SN12C)
11.3 µM: GI50 (TK-10)
38.8 µM: TGI [2]
2.73 µM: GI50 (SK-OV-3)
